Results: publication PMC9850772 (ACS Omega, 2023)

Legend:
logD = assay type: physicochemical; settings: pH 7.4
How it was run: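 68Ga-labelled test compound (0.5–2 MBq) was partitioned between 1-octanol and 0.05 M phosphate buffer, pH 7.4. Tubes were shaken for 5 min and centrifuged at 13,000 rpm for 2 min. Aliquots of each phase were γ-counted. Three experiments, each in triplicate.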

[1] = Stability toward peptidase degradation in human serum; assay type: in vitro ADME
How it was run: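 68Ga-labelled test compound (10–30 MBq, pH 7.4) was added to pooled human serum and kept at 37 °C. Aliquots were taken at 0, 15, 30, 45, 60 and 90 min and mixed with an equal volume of ice-cold ethanol. They were held on ice for 5 min and centrifuged. Supernatant and pellet activity were counted, and the supernatant was run on radio-HPLC. Three runs per radioligand.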

[2] = PET/CT imaging, time-activity curves in A431 tumor-bearing xenograft mice; assay type: in vivo; settings: female, BALB/c-AnN-Foxn-1^nu/nu-Rj (nude), mouse, iv, TAC
How it was run: (§1)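 Dynamic PET over 90 min p.i., then CT at 45 kVp and 0.4 mA. […] Images reconstructed by 2D-MLEM (12 iterations, 0.5 mm voxels) with scatter and decay correction. Frames 10 × 1, 10 × 2, 6 × 5 and 3 × 10 min. Volumes of interest drawn on heart, kidneys, tumour and muscle; SUV per frame gave time-activity curves.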

[3] = test system: A431 tumor-bearing xenograft mice; assay: as above; assay type: in vivo; settings: TACs
How it was run: as §1

[4] = Ex vivo biodistribution in A431 tumor-bearing xenograft mice; settings: mouse, intravenous, 5 MBq
[5] = test system: A431 tumor-bearing xenograft mice; assay: as above

**Q.** Which logD (logD) does the source give for `CC[C@H](C)[C@H](NC(=O)[C@@H](NC(=O)[C@H](CC(N)=O)NC(=O)[C@H](CCC(N)=O)NC(=O)[C@@H]1CCCN1C(=O)[C@@H](NC(=O)[C@H](Cc1ccc(O)cc1)NC(=O)CNC(=O)[C@H](Cc1ccc(O)cc1)NC(=O)[C@H](Cc1c[nH]c2ccccc12)NC(=O)[C@H](Cc1c[nH]cn1)NC(=O)[C@H](Cc1ccc(O)cc1)NC(=O)CCOCCOCCOCCOCCC(=O)NCCCN(CCCNC(=O)CCOCCOCCOCCOCCC(=O)NCCCC[C@@H]1NC(=O)[C@@H](Cc2ccc(O)cc2)NC(=O)[C@H](CC(=O)O)NC(=O)CNC(=O)[C@H](CCCNC(=N)N)NC1=O)CC(=O)NCCOCCOCCOCCOCCC(=O)N[C@@H](CCCCNC(=O)CC[C@H](C(=O)O)N1CCN(CC(=O)O)CCN(CC(=O)O)CC1)C(N)=O)[C@@H](C)O)C(C)C)C(=O)O` [[^68Ga]Ga-1, metal not drawn] here?
**A.** -3.07

**Q.** And the half-life [1]?
**A.** 272 min

**Q.** And the SUV ([2]; muscle, SUVmuscle, under EGFR blockade (hEGF))?
**A.** 0.18 ± 0.16 SUV

**Q.** What about the SUV ([2]; muscle, SUVmuscle, without blocking) of the same molecule?
**A.** 0.27 ± 0.16 SUV

**Q.** What about the SUV ([2]; tumor, SUVtumor, under EGFR blockade (hEGF)) of the same molecule?
**A.** 0.45 ± 0.44 SUV

**Q.** What about the “time at which accumulation in tumor, muscle and heart reached the plateau phase” value [3] of the same molecule?
**A.** 15 min p.i.

**Q.** What about the tissue uptake at 2 h ([4]; blood) of the same molecule?
**A.** 4.49 ± 2.17 %ID/g

**Q.** And the tissue uptake at 2 h ([4]; kidney)?
**A.** 88 ± 28.5 %ID/g

**Q.** What about the tissue uptake at 2 h ([4]; tumor) of the same molecule?
**A.** 2.79 ± 1.66 %ID/g

**Q.** And the “uptake into liver and lungs under EGFR blocking” value ([5]; co-application of hEGF)?
**A.** not reduced

**Q.** And the “tumor uptake under EGFR blocking” value ([5]; co-application of hEGF, 2 h p.i.)?
**A.** did not decrease

**Q.** What about the “decrease of absolute tumor uptake” value ([5]; integrin blockade with excess of c(RGDyK), 120 min p.i.) of the same molecule?
**A.** 87%

**Q.** With `CC[C@H](C)[C@H](NC(=O)[C@@H](NC(=O)[C@H](CC(N)=O)NC(=O)[C@H](CCC(N)=O)NC(=O)[C@@H]1CCCN1C(=O)[C@@H](NC(=O)[C@H](Cc1ccc(O)cc1)NC(=O)CNC(=O)[C@H](Cc1ccc(O)cc1)NC(=O)[C@H](Cc1c[nH]c2ccccc12)NC(=O)[C@H](Cc1c[nH]cn1)NC(=O)[C@H](Cc1ccc(O)cc1)NC(=O)CCOCCOCCOCCOCCOCCOCCC(=O)NCCCN(CCCNC(=O)CCOCCOCCOCCOCCOCCOCCC(=O)NCCCC[C@@H]1NC(=O)[C@@H](Cc2ccccc2)NC(=O)[C@H](CC(=O)O)NC(=O)CNC(=O)[C@H](CCCNC(=N)N)NC1=O)CC(=O)NCCOCCOCCOCCOCCC(=O)N[C@@H](CCCCNC(=O)CC[C@H](C(=O)O)N1CCN(CC(=O)O)CCN(CC(=O)O)CC1)C(N)=O)[C@@H](C)O)C(C)C)C(=O)O` [[^68Ga]Ga-2, metal not drawn] as the molecule, how does the logD (logD) read?
**A.** -3.44

**Q.** And the half-life [1]?
**A.** 237 min
